# Source: PubChem (several laboratories)
# Sampled rows, rich in hits. Any-hit rate of the full collection: about 2.2%.
# TbHK1 inh – T. brucei hexokinase 1 inhibition; recombinant TbHK1, G6PDH-coupled NADH A340; inhibition, % at 10 µM; 220,000 tested, 0.11% active; AID 1430;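 active means inhibition of 50% or more in the single-dose primary screen; inactive means inhibition below 50%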
# Hck Nef HTS – blocks Nef-activated human Hck kinase; Recombinant Hck-YEEI plus Nef, Z-Lyte FRET kinase assay; inhibition, % at 20 µM; 220,000 tested, 0.68% active; AID 463187;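 active means Hck-Nef kinase inhibition above about 50%, limit read from the data; inactive means inhibition below that limit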;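 further: 0% = DMSO with Hck plus Nef and 100% = Hck alone without Nef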
# RanGTP-Imp inh – disruptors of Ran-importin-beta complex formation – biochemical, FRET, CFP-Ran, YFP-importin-beta, homogeneous, primary screen; cell-free CFP-Ran/YFP-importin-beta FRET ratio; inhibition, % (no concentration beside the values); 300,000 tested, 1.1% active;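 active means more than half of the replicate wells show a fall in the fluorescence ratio signal beyond about 16%, limit read from the data, passing the limit was not always enough; inconclusive means exactly half of the replicate wells pass the set limit; inactive means fewer than half of replicates pass the limit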;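 further: 0% = DMSO wells and 100% = Ran loaded with GDP instead of GTP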
# Runt-CBFb FRET – blocks binding of human RUNX1 Runt domain to CBFb. Q01196+Q13951. Cerulean-Runt/Venus-CBFb FRET ratio 530/480, 1 h. inhibition, % at 20 µM. 220,000 tested, 0.46% active. AID 1496;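 active means inhibition over about 50% at 20 µM in the single-dose screen, limit read from the data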;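 further: 0% = DMSO wells and 100% = excess unlabeled CBFb competitor control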
# Target sequence (Q01196 whole entry, looked up, the tested form may be a part): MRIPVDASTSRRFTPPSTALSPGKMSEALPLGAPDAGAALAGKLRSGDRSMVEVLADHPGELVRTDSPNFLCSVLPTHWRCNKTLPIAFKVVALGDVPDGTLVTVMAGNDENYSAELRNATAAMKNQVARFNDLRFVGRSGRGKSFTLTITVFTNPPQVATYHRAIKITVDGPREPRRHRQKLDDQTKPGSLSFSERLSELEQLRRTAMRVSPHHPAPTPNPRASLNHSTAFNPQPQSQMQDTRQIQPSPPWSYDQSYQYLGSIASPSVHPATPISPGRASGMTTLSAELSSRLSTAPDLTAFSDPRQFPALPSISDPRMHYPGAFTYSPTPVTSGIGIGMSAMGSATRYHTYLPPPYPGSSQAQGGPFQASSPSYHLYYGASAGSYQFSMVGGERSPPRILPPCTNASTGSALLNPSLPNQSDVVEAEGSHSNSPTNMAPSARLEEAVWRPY
# Target sequence (Q13951 whole entry, looked up, the tested form may be a part): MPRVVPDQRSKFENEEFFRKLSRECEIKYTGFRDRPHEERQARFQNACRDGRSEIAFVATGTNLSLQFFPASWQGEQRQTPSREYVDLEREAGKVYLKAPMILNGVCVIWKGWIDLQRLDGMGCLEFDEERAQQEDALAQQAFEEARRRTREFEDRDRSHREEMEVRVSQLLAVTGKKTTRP
#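 Assay system: Cerulean-Runt domain / Medium: Tris 50 mM pH 7.5, KCl, K2SO4, 0.01% BSA / Timing: protein complex preformed 1 h, compound exposure 1 h, room temperature, dark / Measured by: FRET, excitation 422 nm, emission at 530 and 480 nm / Evaluation: loss of energy transfer signal / Control set: 5 µM unlabeled CBFb as full-inhibition high control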
# 14-3-3 Bad PPI – disrupts binding of bovine 14-3-3 zeta to phospho-Bad peptide; P63103; TR-FRET 14-3-3zeta/Dy647-pBad peptide displacement, 1 h; inhibition, % at 21.7 µM; 220,000 tested, 0.71% active; AID 781;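 active means inhibition above about 70%, limit read from the data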;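 further: 0% = full 14-3-3 plus peptide FRET controls and 100% = background without 14-3-3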
# Runt-SMMHC FRET – blocks binding of human RUNX1 Runt domain to CBFb-SMMHC; inhibition, % at 20 µM; AID 1434; Cerulean-Runt/Venus-CBFb-SMMHC FRET ratio 530/480, 1 h; 220,000 tested, 0.74% active;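 active means mean inhibition across duplicate retests at 20 µM reaching about 50%, limit read from the data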;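 further: 0% = DMSO wells and 100% = wells with excess untagged CBFb-SMMHC; inhibitors lower the FRET ratio by blocking Runt binding to CBFb-SMMHC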
# Numbers without * were called inactive; ? = inconclusive; · = no result given; + = active, no number; [ ] = dose if it differs, or a comment.
SMILES,TbHK1 inh,Hck Nef HTS,RanGTP-Imp inh,Runt-CBFb FRET,14-3-3 Bad PPI,Runt-SMMHC FRET
COc1ccc2nc(NCCCNC(=O)c3cc(OC)c(OC)c(OC)c3)c(C#N)cc2c1,11,6,126*,57*,-8,38
COc1cc(C(=O)NCCCNc2nc3c(C)cc(C)cc3cc2C#N)cc(OC)c1OC,-5,34,2,16,-7,23
CC(=O)N1CCc2c(sc(NC(=O)Cc3ccc(F)cc3)c2C(N)=O)C1,·,·,8,·,·,·
COCCn1c(SCc2ccc(OC)c(F)c2)nnc1-c1ccncc1,·,·,-1,·,·,·
CC1(C)CC(=O)C2=C(C1)Nc1ccccc1NC2,-37,25,-10,-28,-7,87*
Cc1cccn2c(=O)c3cc(C(=O)NCC4CCCO4)c(=N)n(C4CCCCC4)c3nc12 (stereo not given),·,·,+,·,·,·
C/C(CC(=O)Nc1ccc(F)cc1)=N\NC(=O)c1ccccn1,-2,32,179*,1,-10,1
Cc1ccc(C(=O)NC2(C(F)(F)F)N=C3SCCN3C2=O)cc1 (stereo not given),2,0,1,2,74*,0
Cc1nn2c(-c3ccc(S(=O)(=O)N4CCN(C)CC4)o3)nnc2c2ccccc12,·,·,2,·,·,·
COc1cccc(-c2cn3nc4c(nc3n2)CCCC4)c1,-1,9,46*,-1,1,3
Cc1ccc(N/C(CSC(N)=O)=N/S(=O)(=O)c2ccccc2)cc1,4,2,3,-2,0,-2
CCn1c(C)c(C(C)=O)c(N2CCCCC2)nc1=S,-13,-3,2,1,-2,1
Cc1ccc(NC(=O)Cn2cnc([N+](=O)[O-])c2)cc1C,·,·,-1,·,·,·
O=C(O)CCCC(=O)Nc1nc2n(n1)C(c1ccc(F)cc1)CC(c1ccc(Cl)cc1)N2 (stereo not given),19,1,?,-1,-13,-7
CC(C)N1C(=O)N(c2cccc(Cl)c2)C(C)(O)CC1(C)C (stereo not given),·,·,4,·,·,·
CCCCN1C=C(C(=O)OC)C(c2ccccc2Cl)C(C(=O)OC)=C1,0,32,96*,30,3,92*
CCSc1ccc(-c2nn(-c3ccccc3)cc2/C=C(/C#N)C(=O)NCCCOC)cc1,-25,0,·,24,-1,60*
O=[N+]([O-])c1ccc(/C=N/NC(=S)Nc2ccccc2C(F)(F)F)o1,-8,0,-2,7,-7,5
CC(C)(CO)NCC(O)Cn1cc(C=O)c2ccccc21 (stereo not given),0,20,-2,1,100*,5
O=C1/C(=C/N(C(=O)c2ccco2)c2ccc(Br)cc2)Sc2ccccc21,4,2,25*,20,-10,67
CCOC(=O)N1CCC(N2CCN(S(=O)(=O)c3ccc(C)cc3)CC2)CC1,-5,0,?,1,64,-1
COc1ccc2oc(=O)c(C(=O)OCc3ccccc3)cc2c1,·,·,19*,·,·,·
C#CCNc1nc(C)nc2c1nnn2Cc1ccccc1F,3,3,3,-2,-6,3
COC(=O)C1=CNC=C(C(=O)OC)C1c1ccccc1Cl,1,66*,·,72*,-2,146*
CCC(=O)NC(Nc1sc2c(c1C(=O)OC)CCN(C)C2)(C(F)(F)F)C(F)(F)F,-5,6,66*,34,-2,61*
SMILES,TbHK1 inh,Hck Nef HTS,RanGTP-Imp inh,Runt-CBFb FRET,14-3-3 Bad PPI,Runt-SMMHC FRET
Cc1ccc(NC(=O)c2ccc3ccccc3n2)nc1,-4,0,1,-1,11,8
CCOC(=O)C1(Cc2ccc(OC)cc2)CCN(C(=O)CCc2cccnc2)CC1,1,17,-2,-2,1,-3
CC(C)(C)C(=O)Nc1nc2c(s1)COc1ccccc1-2,-6,14,3,0,14,0
CCN(CC)CCCNc1cc(C(F)(F)F)c(C#N)c2nc3ccccc3n12,·,·,117*,·,·,·
CCCCn1c(O)c(/C=C/C=C/C=Nc2ccccc2)sc1=S,13,45,4,1,-9,-19
CCC(C)N(C(=O)COC(=O)CNC(=O)c1sc2ccccc2c1Cl)C1CCS(=O)(=O)C1 (stereo not given),·,·,-2,·,·,·
CCc1nc(Nc2ccc3c(c2)OCO3)c2oc3ccccc3c2n1,-7,2,5,0,70*[fluorescence artefact?],1
Cc1ccc(OCC(=O)N/N=C/c2cccn2C)cc1,-17,1,-2,2,70*,2
COC(=O)Cn1c(=NC(=O)c2ccc(S(=O)(=O)N3CCc4ccccc4C3)cc2)sc2cc(OC)ccc21,-24,4,23*,-34,-61,-25
N#Cc1nc(/C=C/c2ccccc2)oc1NCCCN1CCOCC1,-51,54*,4,14,5,32
Cc1c(OCC(=O)NCc2cccnc2)ccc2c3c(c(=O)oc12)CCC3,·,·,-2,·,·,·
Fc1cc(F)c2nc(Nc3nc4cc5c(cc4s3)OCO5)sc2c1,-14,3,0,-1,95*[fluorescence artefact?],0
COc1cc(NC(=O)COC(=O)c2cnccn2)c(C)cc1[N+](=O)[O-],-23,18,?,2,-5,-7
O=C(Cc1ccccn1)Nc1ccccc1,2,1,1,0,73*[fluorescence artefact?],0
Cc1cc(/C=C2\SC(=S)N(Cc3ccco3)C2=O)c(C)n1-c1ccccc1,-11,1,21*,-19,-2,-106
COc1c(O)cnn(-c2ccccc2)c1=O,-8,7,0,0,3,0
COc1ccccc1N1CCN(CC(=O)NCC2CCCO2)CC1 (stereo not given),5,0,0,0,75*,1
Cc1cc(NC(=O)C23CC4CC(C2)CC(n2cnc([N+](=O)[O-])n2)(C4)C3)no1,-2,27,·,4,-10,-6
O=C(c1ccccc1Cl)N1CCSCC1,-4,14,2,4,1,-4
CSc1nc(NCCOCCO)c2sc3nc(-c4ccco4)c4c(c3c2n1)CCC4,-7,81*,?,24,30,-20
CCN(CC)c1ccc(/C=C(\C#N)C(=O)NCc2ccccc2)cc1,3,5,109*,79*,-7,59*
CCCn1nc(NC(=O)c2cccs2)c2cc3ccc(C)cc3nc21,-18,-7,54*,25,-10,51*
CCCOc1ccc(C2C3=C(CCCC3=O)N(CC(=O)O)C3=C2C(=O)CCC3)cc1OCC,·,·,0,·,·,·
Cn1c(CNC(=O)CNC(=O)Cc2ccc(Cl)cc2)cc(=O)n(C)c1=O,·,·,-1,·,·,·
O=C(NC1CCCCC1)c1ccc2[nH]c(=O)c(=O)[nH]c2c1,·,·,-1,·,·,·
